Rows were chosen to be rich in hits. Some 4.4% of all compounds tested hit in one or more screens of this group.
T cruzi repl: blocks replication of Trypanosoma cruzi | T. cruzi beta-gal in NIH3T3, luminescence, 90 h | inhibition, % (no concentration beside the values) | 300,000 tested, 1.4% active | AID 1885;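 active means mean inhibition across valid replicates above about 55%, limit read from the data; inconclusive means mean below that limit but half or more replicates reach it; inactive means mean below it, under half of replicates reach it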;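 further: signal also drops with host cell toxicity which is not excluded here; higher percent means less beta-gal luminescence so fewer parasites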
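Read-out: Parasite load inhibition, % | Test system: Mouse NIH/3T3 fibroblasts infected with β-gal-expressing T. cruzi Tulahuen C4 | Amount: 5,000 cells/well | Medium: DMEM, 2% fetal bovine serum | Signal: GalScreen β-gal luminescence, detergent lysis, 60 min | Timing: 3 h attach, ≥90 h co-culture | Also added: Tulahuen C4 trypomastigotes, 5000/well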
HSF1 activator: increases HSF-1 driven luciferase reporter signal; AID 504408; NIH3T3-HGL HSF-1 luciferase reporter, MG132, 8 h; 100% = twice DMSO control signal; 300,000 tested, 1.7% active; activation, % at 9 µM;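 active means mean replicate activation of at least 50% with a set share of replicates each reaching 50%; inconclusive means only one of those two conditions met; inactive means mean below 50% and too few replicates reaching it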
Calb FLC: affects C. albicans growth with fluconazole; C. albicans CaCi-2 + fluconazole, Alamar Blue growth, 48 h; growth inhibition, % (test concentration not listed); 300,000 tested, 0.57% active; AID 1979;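 active means growth inhibition above about 58% in most replicates, limit read from the data, passing the limit was not always enough; inconclusive means exactly half the replicates above a set limit; inactive means most replicates below a set limit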;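 further: all wells also contain fluconazole at 8 µg/ml as a sub-toxic cotreatment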
HIF activator: HIF pathway transcriptional activation | U2OS HRE-luciferase reporter, luminescence; normalized: DMSO 0%, desferrioxamine 100% | activation, % at 7.5 µM (by protocol) | 300,000 tested, 0.32% active;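 active means mean activation of at least 10% of the iron chelator positive control signal, with at least half of replicates also reaching 10%; inconclusive means mean and replicate majority disagree about reaching 10%; inactive means mean and most replicates under 10%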
HSF1 inhib: HSF1 inhibition. NIH3T3-HGL HSE-luciferase, MG132-induced, luminescence 8 h; stronger effect = lower value. activity change, negative = inhibition, % at 7.5 µM (by protocol). 300,000 tested, 0.77% active. AID 2098;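 active means more than half of replicate wells show activity change below -50%, luminescence cut by over half; inconclusive means some wells, but at most half, below -50%; inactive means no replicate well below -50%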;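 further: luciferase reports HSF-1 transcriptional activity via heat shock element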
Of the large screens only hits and unclear results are named; the others gave an inactive call.

COc1ccc2[nH]c(C(=O)Nc3cccc(C)n3)cc2c1	HSF1 activator 60.6
CCCCn1cnc2sc(-c3ccccc3)cc2c1=O	HSF1 activator 56
Cc1ccc2nc(-c3ccncc3)c(NC3CCCC3)n2c1	T cruzi repl 76.6
CC1Cc2ccccc2N1C(=O)CO/N=C/c1ccc(OC(F)F)cc1 (stereo not drawn)	HSF1 inhib -88
O=C(NC(=S)Nc1cccc2cccnc12)c1ccccc1	none
O=C(NC(=S)NNC(=O)[C@H]1C[C@@H]1c1ccccc1)c1cccc(F)c1	T cruzi repl 58
CC(C)N1C(=O)S/C(=C/c2ccc3c(c2)n(C)c(=O)n3C)C1=O	none
CC(C)Sc1nc(N)c2c3c(sc2n1)CN(C)CC3	HIF activator 13
Cc1[nH]c2ccc(F)cc2c1CCN(Cc1cccnc1)C(=S)Nc1ccc(F)cc1	T cruzi repl 61
O=C(CO/N=C/c1ccc(OC(F)F)cc1)NC1CCCC1	none
C[C@H](NC(=O)c1ccccc1Cl)C(=O)OCC(=O)N1CC2(C)CC1CC(C)(C)C2 (stereo partly drawn)	none
CCOC(=O)c1nc2nc(-c3cccs3)cc(C(F)(F)F)n2n1	none
O=[N+]([O-])c1cccc(NC(=S)N2CCc3ccccc3C2)c1	none
CCc1ccccc1NC(=O)CCS(=O)(=O)c1ccc(OC)cc1	HSF1 inhib -79
O=[N+]([O-])c1ccc(-c2cn3ccccc3n2)cc1	none
O=C(CCC(=O)Nc1ccccc1Cl)NNC(=O)c1ccccc1[N+](=O)[O-]	none
CCCCCCCCCCOC(=O)Cn1c(COc2ccccc2C)[n+](C)c2ccccc21	T cruzi repl 65.2, Calb FLC inconclusive
COc1ccc(/C=N/NC(=O)c2sccc2C)c2ccccc12	none
O=C(Cn1nc(-c2ccccc2)ccc1=O)NCC1CCCO1 (stereo not drawn)	none
COc1ccc(OC)c(NC(=O)c2nnn(CC(=O)Nc3ccc4c(c3)OCO4)c2N)c1	none
COc1ccc(CC(=O)Nc2cccc(SC)c2)cc1	none (no result: HIF activator)
COCCn1c(C2CCCCC2)nc2sc3ccccc3c(=O)c2c1=O	T cruzi repl 55.2
Cc1c(CCO)c(=O)n2n1CCCC2	none (no result: T cruzi repl, Calb FLC, HIF activator)
CC(=O)c1cccc(N(CC(=O)Nc2ccc(F)cc2F)S(C)(=O)=O)c1	HSF1 activator 55
C=C1CCC[C@]2(C)C[C@H]3OC(=O)C(CNC(CC)CO)[C@H]3CC12 (stereo partly drawn)	HSF1 activator 142
Cc1c(-c2ccccc2)[n+](=O)c2c(n1[O-])CCC2	HSF1 inhib -87
O=C(NC(=S)Nc1ccccn1)c1cc(-c2ccccc2)nc2ccccc12	HIF activator 183.8
CCc1ccc(OCC(=O)N2c3ccccc3CCc3ccccc32)cc1	none
COC(C(=O)Nc1ccc(S(=O)(=O)Nc2cccc3ccccc23)cc1)c1ccccc1 (stereo not drawn)	HSF1 activator 55, Calb FLC inconclusive
CCn1c(SCC(=O)N2CCc3ccccc3C2)nc2c1c(=O)n(C)c(=O)n2C	none
COc1ccccc1/C=C/C(=O)NCC(=O)N/N=C(\CCC(=O)O)c1ccccc1	none
COc1ccc(C(F)(F)F)cc1NC(=O)c1nc2nc(C)cc(C(F)F)n2n1	none
Cc1ccc(C(=O)Nc2ccccc2[N+](=O)[O-])cc1S(=O)(=O)N1CCOCC1	none
Nn1cc(-c2ccccc2)nc1SCC(=O)Nc1ccc(S(N)(=O)=O)cc1	none
c1ccc(/N=C2\N=C(Nc3ccccn3)c3ccccc32)nc1	T cruzi repl 65
CCn1cc(C(=O)Nc2ccc(C)cc2[N+](=O)[O-])c(C)n1	none
COC(=O)c1c(C)[nH]c(C(=O)CC#N)c1C	none
CCCCCCCCCCOC(=O)Cn1c(COc2ccccc2)[n+](C)c2ccccc21	T cruzi repl 72.6
COc1cccc(CSc2nnc(C(F)(F)F)n2Cc2ccc(F)cc2)c1	HSF1 activator 87
Cc1ccc(SCC(=O)OCC(=O)N(C)CC(=O)Nc2ccc(F)cc2)cc1C	none
COc1ccc(C2c3ccc4ccccc4c3Oc3ncn(CCN(C)C)c(=N)c32)cc1 (stereo not drawn)	T cruzi repl 59
CC(Sc1ncnc2c1cnn2-c1ccccc1)C(=O)NCC1CCCO1 (stereo not drawn)	none
O=c1ccsn1Cc1ccccc1	T cruzi repl 67.2
CC(C)CCSc1nc2ccccc2[nH]1	HSF1 activator 65
Cc1ccc2nc(/C(C#N)=C\c3ccc([N+](=O)[O-])o3)[nH]c2c1	T cruzi repl 67, HSF1 inhib inconclusive
